TRPC4 PAM: allosterically enhances the mouse TRPC4 cation channel. AID 2227. Q9QUQ5. 310,000 compounds, 0.42% hits. HEK293 TRPC4beta/mu-opioid, DAMGO EC20, Fluo-4 Ca2+ flux; active compounds read high. B-score at 10 µM;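 active means B-score of calcium response area above 5 SD of library B-scores, with initial fluorescence ratio within 5 SD of library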
TRPC6 act: mouse TRPC6 channel activation; 310,000 compounds, 0.13% hits; HEK293-TRPC6 membrane potential dye fluorescence; active compounds read high; B-score at 10 µM; AID 2550;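 active means B-score of the integrated fluorescence ratio above library mean plus 3 SD, and starting fluorescence ratio within library mean plus 5 SD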;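 further: higher score means more depolarization so channel activation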
Target sequence (Q61143 whole entry, looked up): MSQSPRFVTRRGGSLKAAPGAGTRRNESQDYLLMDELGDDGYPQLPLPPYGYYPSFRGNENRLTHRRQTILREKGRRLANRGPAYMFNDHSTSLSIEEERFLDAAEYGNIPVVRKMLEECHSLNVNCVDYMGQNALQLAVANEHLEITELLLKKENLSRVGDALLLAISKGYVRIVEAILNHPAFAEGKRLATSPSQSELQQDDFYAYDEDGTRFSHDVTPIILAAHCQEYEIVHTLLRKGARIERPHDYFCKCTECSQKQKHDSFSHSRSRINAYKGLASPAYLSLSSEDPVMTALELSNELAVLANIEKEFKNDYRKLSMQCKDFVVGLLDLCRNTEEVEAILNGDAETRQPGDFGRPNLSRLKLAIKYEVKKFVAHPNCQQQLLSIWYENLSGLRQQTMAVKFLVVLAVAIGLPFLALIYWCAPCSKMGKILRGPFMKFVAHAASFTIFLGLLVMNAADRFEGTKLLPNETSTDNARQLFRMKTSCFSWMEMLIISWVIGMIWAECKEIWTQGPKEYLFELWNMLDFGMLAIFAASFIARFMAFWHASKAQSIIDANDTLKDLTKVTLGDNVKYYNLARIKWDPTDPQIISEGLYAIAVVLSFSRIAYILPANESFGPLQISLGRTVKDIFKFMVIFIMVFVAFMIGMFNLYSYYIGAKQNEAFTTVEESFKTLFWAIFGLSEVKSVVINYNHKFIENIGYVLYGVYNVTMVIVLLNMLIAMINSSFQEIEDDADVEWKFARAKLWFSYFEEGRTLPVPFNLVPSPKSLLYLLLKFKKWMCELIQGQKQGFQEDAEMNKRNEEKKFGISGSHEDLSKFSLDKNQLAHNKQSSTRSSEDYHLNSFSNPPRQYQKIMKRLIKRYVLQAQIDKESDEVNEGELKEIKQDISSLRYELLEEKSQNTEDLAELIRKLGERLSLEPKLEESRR
TRPC4 act: opens the mouse TRPC4 cation channel; Q9QUQ5; HEK293 TRPC4beta/mu-opioid, Fluo4 calcium fluorescence; active compounds read high; B-score at 10 µM; 310,000 compounds, 0.49% hits; AID 2237;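 active means B-score above 5 SD of library B-scores, and initial fluorescence ratio not above library mean plus 5 SD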;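 further: positive B-score marks a calcium rise read as TRPC4 activation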
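system = HEK293 cells stably co-expressing mouse TRPC4beta and mu-opioid receptor | schedule = Fluo4 dye loading 45 min at room temperature, 110 s recording | measure = B-scored integrated calcium fluorescence ratio | signal = Fluo4 calcium-sensitive dye fluorescence, kinetic, 1 Hz baseline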
TRPC6 inhibitor: inhibitors of mouse TRPC6 channel; HEK293-TRPC6, membrane potential dye, ACh-evoked depolarization; active compounds read low; B-score at 10 µM; Q61143; 310,000 compounds, 1.1% hits;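 active means B-score under library mean minus 3 SD, initial fluorescence not abnormally high, positive integrated signal ratio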;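 further: B-score derived from integrated fluorescence ratio over the kinetic read; more negative B-score means stronger inhibition of depolarization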
TRPC4 inh: TRPC4 (mouse) channel inhibition | Q9QUQ5 | HEK293 TRPC4beta/mu-opioid, DAMGO-evoked Fluo4 calcium flux; active compounds read low | B-score at 10 µM | 300,000 compounds, 0.39% hits | AID 2247;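 active means B-score over 3 SD under the library average, no early fluorescence shift, positive overall ratio signal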
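Assay system: Stable TRPC4beta/mu-opioid receptor HEK293 cells | Reagent: DAMGO in two steps, submaximal then maximal | Compound dosing: Single concentration per test compound | Signal: Fluo4 Ca2+ flux fluorescence | Evaluation: Per-well B score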
Of the large screens only hits and unclear results are named; the others gave an inactive call. A selection: hits, their analogues and other compounds. The true share with any hit is near 2.3%.

OCCN1CCN(c2nc(-c3ccccc3)c3cc(Cl)ccc3n2)CC1	none
OCC1CCN(Cc2cn(Cc3ccccc3)nc2-c2cc3ccccc3o2)CC1	TRPC4 act 56
CCc1nnc(NC(=O)CSCc2cc(=O)n3nc(C)sc3n2)s1	none
CC1(C)[C@@H](O)CC[C@]2(C)C3C(O)C=C4[C@H]5C[C@@](C)(C(=O)O)CC[C@]5(C)CC[C@]4(C)[C@]3(C)CC[C@@H]12 (stereo not given in full)	TRPC4 act 210, TRPC4 inh -6
CCc1ccc(NC(=S)NC2CC3CCCC(C2)N3Cc2ccccc2)cc1 (stereo not given)	TRPC4 act 51
Cc1ccc(OCC(=O)N(C)CCc2ccccn2)cc1	TRPC4 act 89
COc1ccc(CC(=O)N/N=C/c2cccnc2)cc1OC	none
OCOCCCn1c(C2CCCN2c2nc(-c3ccc(F)cc3)cs2)nc2cc(Cl)c(N3CCCCC3)cc21 (stereo not given)	none
CCc1cc(C(c2cccc(OC)c2)N2CCOCC2)c(NC(=O)c2ccccc2)s1 (stereo not given)	TRPC4 inh -6
CC(=O)c1cn(N2CCCCC2)c(=O)[nH]c1=O	none
O=C(c1sc2ccccc2c1Cl)N(Cc1ccco1)C1CCS(=O)(=O)C1 (stereo not given)	TRPC4 act 59
Cc1nnc(C)c2c(C)n(-c3ccc(Cl)c(N)c3)c(C)c12	none
CN(C)CCNc1ccc(Cl)cc1[N+](=O)[O-]	TRPC4 PAM 21
N=c1sccn1CC(=O)Nc1ccc(Cl)cc1[N+](=O)[O-]	none
CCOc1ncccc1C(=O)NCC(c1ccccc1)N(C)C (stereo not given)	TRPC4 act 126
COc1cc2c(cc1OC)C(C)N(C(=O)C(NC(=O)c1ccccc1)C(C)C)CC2 (stereo not given)	TRPC4 act 96
O=C(NC(=S)N1CCCC1)c1cccc([N+](=O)[O-])c1	none
COc1c(Cl)cc(Cl)cc1CNCCNCCO	TRPC4 PAM 11
CCN(CC)CCCNC(=O)Cn1cnc2ccc(S(=O)(=O)N3CCC(C)CC3)cc2c1=O	TRPC4 PAM 12
O=[N+]([O-])c1ccccc1NC1CCN(Cc2ccccc2)CC1	none
COc1ccc(C(CNC(=O)c2ccc(NS(=O)(=O)c3ccc4c(c3)OCCO4)cc2)N(C)C)cc1 (stereo not given)	none
CC(COc1ccccc1Cc1ccccc1)N1CCCCC1 (stereo not given)	TRPC6 act 12, TRPC4 act 67
CCC(=O)NCCc1cc2ccc(C)c(C)c2[nH]c1=O	none
CCSC1=N/C(=C\c2ccc(C(=O)O)cc2)C(=O)S1	none
CC1(C)CC2CC(C)(CN2CC(O)COc2ccccc2)C1 (stereo not given)	TRPC4 inh -9
NC(=O)c1cc(S(=O)(=O)N2CCN(c3ccc([N+](=O)[O-])cc3)CC2)cs1	none
O=C1Nc2cc(C(=O)NCCCN3CCOCC3)ccc2S/C1=C/c1ccccc1F	TRPC4 inh -6
O=C(COC(=O)c1ccccc1C(=O)c1ccccc1)NCCc1ccccc1	none
N#CC1=C(N)C(C#N)(C#N)C(c2cccnc2)C2CC(c3ccccc3)CC=C12 (stereo not given)	TRPC4 PAM 36
CC1Cc2ccccc2N1C(=O)CSc1nc2c(c(=O)n(C)c(=O)n2C)n1Cc1ccccc1 (stereo not given)	TRPC4 PAM 13, TRPC4 act 245, TRPC4 inh -7
O=C(COC(=O)c1ccccc1Br)Nc1ccc2[nH]c(=O)[nH]c2c1	none
C[C@H](NC(CCc1ccccc1)C(=O)O)C(=O)N1CCC[C@H]1C(=O)O (stereo not given in full)	TRPC4 act 55
CCN1CCCC1CNS(=O)(=O)c1c(C)cc(C)cc1C (stereo not given)	TRPC4 act 86
CSc1ccc(C(=O)NCC(c2ccco2)N(C)C)cc1[N+](=O)[O-] (stereo not given)	TRPC4 act 293
O=C(Nc1ccccc1)Oc1ccc[nH]c1=O	none
CC1CC(C)CN(S(=O)(=O)c2ccc(NC(=O)CN3C(=O)NC(C)(c4ccccc4)C3=O)cc2)C1 (stereo not given)	none
COc1ccc2nc(C)cc(NCc3ccc(F)cc3)c2c1	TRPC4 inh -6
O=C(COc1coc(CN2CCc3ccccc3C2)cc1=O)Nc1cccc([N+](=O)[O-])c1	none
COc1ccc(C(CNC(=O)c2cccc(NS(=O)(=O)c3ccccc3)c2)N(C)C)cc1 (stereo not given)	TRPC4 act 53, TRPC4 inh -6
CCCN1C2CCCC1CC(NC(=O)Nc1ccc(C(C)C)cc1)C2 (stereo not given)	none
CC(Oc1ccc(F)cc1)C(=O)Nc1cccc(-c2nn[nH]n2)c1 (stereo not given)	none
CCOC(=O)C1(CCc2ccccc2)CCN(Cc2c(O)cccc2OC)CC1	TRPC4 act 79
c1ccc2c(N3CCCCC3)nc(N3CCOCC3)nc2c1	TRPC4 inh -9
CCOc1cccc(C2/C(=C(/O)c3ccc4c(c3)CC(C)O4)C(=O)C(=O)N2CCCn2ccnc2)c1 (stereo not given)	none
Cc1sc2ncnc(N(C)CCc3ccccn3)c2c1C	TRPC4 act 80
COC(=O)c1cc(OC)c(OC)cc1NC(=O)c1cc(C(C)(C)C)oc1C	none
N#Cc1ccc(OCC(O)CN2CCN(CC(O)COc3ccc(C#N)cc3)CC2)cc1 (stereo not given)	none
CC1(c2ccccc2)CC(C)(C)N(C(=O)C2CCCO2)c2ccccc21 (stereo not given)	TRPC4 inh -7
Cn1c(SCCOc2ccccc2F)nc2ccccc2c1=O	TRPC4 PAM 16
COc1ccccc1CNCC(O)Cn1c2ccccc2c2ccccc21 (stereo not given)	TRPC4 act 80
O=C(NCc1ccco1)c1ccc2c(c1)S(=O)(=O)c1ccccc1C2=O	none
CC(C)[C@H](NC(=O)[C@H]1N2C(=O)c3ccccc3C2SC1(C)C)C(=O)NCc1ccco1 (stereo not given in full)	none
CCOC(=O)C1(CC2CCCCO2)CCN(S(=O)(=O)c2ccccc2)CC1 (stereo not given)	none
CCC(C)(C)n1nnnc1CN(Cc1cccs1)Cc1cc2cc(OC)ccc2[nH]c1=O	TRPC4 PAM 11
CCOC(=O)c1sc2nc(N3CCOCC3)c3c(c2c1N)CCN(C)C3	TRPC6 inhibitor -7
COc1ccc(CCC(=O)Nc2ccc(C)c([N+](=O)[O-])c2)cc1	none
O=C(COc1ccc(Cl)cc1)NCc1ccncc1	none
NC(=S)N/N=C1/CCSc2ccc3ccccc3c21	TRPC4 PAM 17
C/C(=N\NC(=O)c1nn(C)cc1Cl)c1ccncc1	none
O=C(NCCCN1CCOCC1)c1cccc(S(=O)(=O)Nc2ccccc2Cl)c1	none
